Assay results: ChEMBL document CHEMBL1138601, “Diversity-oriented synthesis of a cytisine-inspired pyridone library leading to the discovery of novel inhibitors of Bcl-2” (Bioorg Med Chem Lett, 2009)

Key:
[1] = target: Apoptosis regulator Bcl-2 (Homo sapiens, UniProt P10415); test: Displacement of fluorescently-tagged BH3 peptide from Bcl-2 by chemiluminescent nitrogen detection method
Outline: (§1)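 Solution-phase competition binding in HTS format. Inhibitors compete with a fluorescently tagged BH3 peptide for Bcl-2 or Bcl-xL. Library compounds were first screened at one fixed concentration. Hits exceeding three standard deviations above assay error were then run in a multi-point dilution series, and Ki values were derived from that series.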

Bcl-2-like protein 1 = Bcl-2-like protein 1 (Homo sapiens, UniProt Q07817); test: Displacement of fluorescently-tagged BH3 peptide from Bcl-XL by chemiluminescent nitrogen detection method; outline: as §1
Bcl-2-like protein 1, sequence (Q07817 whole entry): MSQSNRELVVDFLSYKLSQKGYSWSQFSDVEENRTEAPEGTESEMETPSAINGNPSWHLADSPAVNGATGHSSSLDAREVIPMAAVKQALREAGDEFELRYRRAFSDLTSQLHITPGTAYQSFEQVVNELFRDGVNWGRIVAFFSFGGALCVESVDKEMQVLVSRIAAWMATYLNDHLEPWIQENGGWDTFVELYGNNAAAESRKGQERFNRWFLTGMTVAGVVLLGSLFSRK

Apoptosis regulator Bcl-2, sequence (P10415 whole entry): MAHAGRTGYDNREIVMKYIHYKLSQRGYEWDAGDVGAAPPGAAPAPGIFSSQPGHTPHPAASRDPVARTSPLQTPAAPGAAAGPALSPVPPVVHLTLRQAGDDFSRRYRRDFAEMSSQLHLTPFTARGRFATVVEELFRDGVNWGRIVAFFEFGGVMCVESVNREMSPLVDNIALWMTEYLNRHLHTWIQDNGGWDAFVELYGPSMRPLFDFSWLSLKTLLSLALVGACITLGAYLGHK

| Ki [1] [µM] | Ki (Bcl-2-like protein 1) [µM] | SMILES |
| --- | --- | --- |
| 1.2 | > 100 | O=C([C@@H]1[C@@H](CO)[C@@H]2Cn3c(cccc3=O)[C@@H]2N1Cc1ccc(Cl)c(Cl)c1)N1CCC(Cc2ccccc2)CC1 |
| 4.1 | > 100 | O=C(N[C@H]1CCN(Cc2ccccc2)C1)[C@H]1[C@H](CO)[C@H]2Cn3c(cccc3=O)[C@H]2N1CC1CCCCC1 |
| 6.8 | > 100 | O=C([C@@H]1[C@@H](CO)[C@@H]2Cn3c(cccc3=O)[C@@H]2N1Cc1ccc(Oc2ccccc2)cc1)N1CCC(c2ccc(F)cc2)CC1 |
| 2 | 5.7 | CN(C)CCNC(=O)[C@@H]1[C@@H](CO)[C@@H]2Cn3c(cccc3=O)[C@H]1N2c1nc(-c2ccc(Cl)cc2)c(-c2ccccc2)s1 |
| 8.4 | > 100 | O=C(NCc1ccc(Oc2ccccc2)cc1)[C@H]1[C@H](CO)[C@H]2Cn3c(cccc3=O)[C@H]2N1CC1CCCCC1 |
| 1.6 | 7.8 | O=C(NCCCN1CCCC1)[C@H]1[C@H](CO)[C@H]2Cn3c(cccc3=O)[C@@H]1N2c1nc(-c2ccc(Cl)cc2)c(-c2ccccc2)s1 |
| 14 | > 100 | COCCNC(=O)[C@H]1[C@H](CO)[C@H]2Cn3c(cccc3=O)[C@@H]1N2c1nc(-c2ccc(Cl)cc2)c(-c2ccccc2)s1 |
| 1.5 | 11 | O=C(NCCN1CCCCC1)[C@H]1[C@H](CO)[C@H]2Cn3c(cccc3=O)[C@@H]1N2c1nc(-c2ccc(Cl)cc2)c(-c2ccccc2)s1 |
| 5.4 | > 100 | O=C(NC1Cc2ccccc2C1)[C@H]1[C@H](CO)[C@H]2Cn3c(cccc3=O)[C@H]2N1CC1CCCCC1 |
| 2.2 | > 100 | O=C([C@@H]1[C@@H](CO)[C@@H]2Cn3c(cccc3=O)[C@@H]2N1Cc1ccc(Cl)c(Cl)c1)N1CCC(c2ccc(F)cc2)CC1 |
| 7.8 | > 100 | O=C(N[C@@H]1CCN(Cc2ccccc2)C1)[C@H]1[C@H](CO)[C@H]2Cn3c(cccc3=O)[C@H]2N1CC1CCCCC1 |
| 2.5 | 6 | O=C(NCCN1CCCCC1)[C@@H]1[C@@H](CO)[C@@H]2Cn3c(cccc3=O)[C@H]1N2c1nc(-c2ccc(Cl)cc2)c(-c2ccccc2)s1 |
| 3 | 5.7 | O=C(NCCCN1CCCC1)[C@@H]1[C@@H](CO)[C@@H]2Cn3c(cccc3=O)[C@H]1N2c1nc(-c2ccc(Cl)cc2)c(-c2ccccc2)s1 |
| 4.3 | > 100 | COCCNC(=O)[C@@H]1[C@@H](CO)[C@@H]2Cn3c(cccc3=O)[C@H]1N2c1nc(-c2ccc(Cl)cc2)c(-c2ccccc2)s1 |
| 1.3 | 6.6 | CN(C)CCNC(=O)[C@H]1[C@H](CO)[C@H]2Cn3c(cccc3=O)[C@@H]1N2c1nc(-c2ccc(Cl)cc2)c(-c2ccccc2)s1 |
| 5.2 | > 100 | O=C([C@@H]1[C@@H](CO)[C@@H]2Cn3c(cccc3=O)[C@@H]2N1Cc1ccc(Oc2ccccc2)cc1)N1CCC(Cc2ccccc2)CC1 |
